Results on three compounds are retold here after ChEMBL document CHEMBL5316278, “Chemical Blockage of the Mitochondrial Rhomboid Protease PARL by Novel Ketoamide Inhibitors Reveals Its Role in PINK1/Parkin-Dependent Mitophagy” (J Med Chem, 2023).

Experiment [1] concerns the target T1, Presenilin-associated rhomboid-like protein, mitochondrial (Homo sapiens) (UniProt Q9H300).
T1 sequence (whole entry): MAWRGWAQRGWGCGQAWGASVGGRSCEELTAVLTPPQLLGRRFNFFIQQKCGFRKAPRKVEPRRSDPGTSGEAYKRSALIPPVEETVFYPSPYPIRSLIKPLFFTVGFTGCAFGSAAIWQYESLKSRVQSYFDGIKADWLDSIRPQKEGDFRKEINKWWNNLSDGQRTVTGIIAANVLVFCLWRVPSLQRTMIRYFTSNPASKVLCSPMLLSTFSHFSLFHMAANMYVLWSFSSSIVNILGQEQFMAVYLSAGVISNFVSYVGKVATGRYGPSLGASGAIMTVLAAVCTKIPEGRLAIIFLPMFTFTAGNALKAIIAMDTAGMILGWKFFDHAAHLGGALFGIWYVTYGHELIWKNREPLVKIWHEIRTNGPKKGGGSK
In words: Inhibition of human PARL expressed in human HEK293T cells assessed as stabilization of 62 kDa PINK1 at 5 uM incubated for 8 hrs by immunoblot analysis. The class given is cell-based. The gist of the method:
(§1)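 Parental HEK293T cells (endogenous PINK1) were treated for 8 h, with DMSO or CCCP as comparators. Mitochondrial membranes were enriched by hypotonic needle lysis, 100,000 × g pelleting and 100 mM Na2CO3 extraction through a sucrose cushion. PINK1 was then read by immunoblot, with VDAC as fractionation control; n = 3, means ± SEM.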

The target in experiment [2] is T1, Presenilin-associated rhomboid-like protein, mitochondrial (Homo sapiens). Briefly: Inhibition of human PARL expressed in human Flp-In-T-REx-293 cells overexpressing PINK1 assessed as stabilization of 66 kDa PINK1 at 0.1 to 30 uM incubated for 8 hrs by immunoblot analysis. Type of experiment: cell-based. The settings on record: dose 0.1-30 µM. An outline of the steps:
(§2)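 HEK293 T-REx cells with inducible PINK1 were grown in DMEM with 10% FBS, GlutaMAX, pyruvate, hygromycin and blasticidin. PINK1 was induced with 0.3 μg/mL doxycycline for 24 h. Cells were treated for 8 h, with DMSO and CCCP (10 μM, 3 h) as comparators. Cleaved PINK1 forms were resolved by immunoblot of whole-cell samples.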

For experiment [3] the target is unchanged. Briefly: Inhibition of human PARL expressed in human T-REx-293 cells overexpressing PINK1 transfected with mito-mCherry and Parkin-mEGFP assessed as Parkin recruitment in mitochondria at 5 uM incubated for 3 hrs by fluorescence based microscopic analysis. An outline of the steps: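 PINK1-induced HEK293 T-REx cells on poly-L-lysine slides were co-transfected with mito-mCherry and Parkin-mEGFP using PEI. Nuclei were stained with Hoechst (1 μg/mL) before treatment, and cells were treated for 3 h alongside DMSO, CCCP and Antimycin A. Parkin colocalisation with mitochondria was judged by fluorescence microscopy and line-scan pixel intensity plots.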

Another experiment concerns HEK-293T. In words: Disruption of mitochondrial membrane potential in human HEK293T cells at 5 uM incubated for 3 hrs by JC-1 staining method. Type of experiment: functional, cell-based.
The target in experiment [4] is T1, Presenilin-associated rhomboid-like protein, mitochondrial (Homo sapiens). Briefly: Inhibition of human PARL expressed in human Flp-In-T-REx-293 cells overexpressing PINK1 assessed as stabilization of 66 kDa PINK1 at outer mitochondrial membrane at 5 uM incubated for 6 hrs followed by proteinase K treatment by immunoblot analysis. Type of experiment: cell-based. The gist of the method:
(§3)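 PINK1 was induced in HEK293 T-REx cells (doxycycline 0.3 μg/mL, 24 h), then treated for 6 h. Cells were lysed directly, or mitochondria were isolated by needle lysis and 10,000 × g centrifugation and digested with proteinase K for 30 min, then 2.5 mM PMSF for 15 min. Read-out was immunoblot, with AIF as fractionation control.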
Background: Immunoblotting shows a protein as a band on a membrane.

Experiment [5] shares this target. Briefly: Inhibition of human PARL expressed in human Flp-In-T-REx-293 cells overexpressing PINK1 assessed as stabilization of 62 kDa PINK1 by measuring its inner mitochondrial level at 5 uM incubated for 3 hrs followed by proteinase K treatment by immunoblot analysis. The class given is cell-based. The gist of the method:
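PINK1 was induced in HEK293 T-REx cells by doxycycline and treated for 3 h, with DMSO and CCCP as comparators. Mitochondria were isolated at 4 °C in EGTA-free isolation buffer and exposed to proteinase K for 1 h, then PMSF (2.5 mM, 15 min). PINK1 forms were read by immunoblot, with AIF and VDAC as fractionation controls.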

The target is the same in experiment [6]. In words: Inhibition of human PARL expressed in human T-REx-293 cells overexpressing PINK1 transfected with HA-Parkin-IRES-GFP assessed as increase in Parkin level in mitochondrial fraction at 5 uM incubated for 22 hrs by immunoblot analysis. Type of experiment: mitochondria. The gist of the method: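 PINK1-induced HEK293 T-REx cells were transiently transfected with HA-Parkin-IRES-GFP (100 ng per 6-well, linear PEI). They were treated for 22 h, with DMSO, CCCP (10 μM, 3 h) and Antimycin A (30 μM, 3 h) as comparators. Cells were fractionated into cytosolic and mitochondrial fractions and immunoblotted (AIF, β-actin controls); n = 3, unpaired t-test.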

The target is the same in experiment [7]. Briefly: Inhibition of human PARL expressed in human HEK293T cells assessed as stabilization of 66 kDa PINK1 at 5 uM incubated for 8 hrs by immunoblot analysis. The class given is cell-based. An outline of the steps:
as §1

Experiment [8] shares this target. Briefly: Inhibition of human PARL expressed in human Flp-In-T-REx-293 cells overexpressing PINK1 assessed as stabilization of 53 kDa PINK1 at 0.1 to 30 uM incubated for 8 hrs by immunoblot analysis. Type of experiment: cell-based. The following applies: dose 0.1-30 µM. The gist of the method:
as §2

The target is the same in experiment [9]. Briefly: Inhibition of human PARL expressed in human Flp-In-T-REx-293 cells overexpressing PINK1 with OMA1 knockdown assessed as stabilization of 62 kDa PINK1 at 10 uM incubated for 8 hrs by immunoblot analysis. The class given is cell-based. An outline of the steps:
(§4)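 PINK1-inducible HEK293 T-REx cells were transfected with 20 nM siRNA using RNAiMAX and analysed five days later. PINK1 was induced with doxycycline. Cells were treated for 8 h with 10 μM or DMSO. Read-out was immunoblot, with β-actin as loading control.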

Experiment [10] has the same target. Briefly: Inhibition of human PARL expressed in human Flp-In-T-REx-293 cells overexpressing PINK1 with OMA1 knockdown assessed as stabilization of 53 kDa PINK1 at 10 uM incubated for 8 hrs by immunoblot analysis. The class given is cell-based. The gist of the method:
as §4

Experiment [11] has the same target. In words: Inhibition of human PARL expressed in human Flp-In-T-REx-293 cells overexpressing PINK1 assessed as stabilization of 62 kDa PINK1 at 0.1 to 30 uM incubated for 8 hrs by immunoblot analysis. The settings on record: dose 0.1-30 µM. Type of experiment: cell-based. An outline of the steps:
as §2

For experiment [12] the target is unchanged. Briefly: Inhibition of human PARL expressed in human Flp-In-T-REx-293 cells overexpressing PINK1 assessed as stabilization of 53 kDa PINK1 at outer mitochondrial membrane at 5 uM incubated for 6 hrs followed by proteinase K treatment by immunoblot analysis. Type of experiment: cell-based. An outline of the steps: as §3

The source made the active and inactive calls. No cut-off for these calls is given here. *1 amine or outer side, *2 acyl side, *3 side chain or, on linkers, in order; H or OH if unused. Where a SMILES comes first, the peptide text is derived from it. [ ]: non-standard residue; d: D form. The star is where a group is joined. NH(4-phenylbutyl) = c1ccc(CCCCN*)cc1; X1 = C[C@H](N[*:1])C(=O)C(=O)[*:2]

For `CC(=O)N[C@@H](C)C(=O)N[C@H](C(=O)N[C@@H](Cc1ccccc1)C(=O)N[C@@H](CC(C)C)C(=O)N[C@@H](C)C(=O)C(=O)NCCCCc1ccccc1)C(C)C` (Ac-AVFL[X1]-{NH(4-phenylbutyl)}), the inhibition result in [1], in experiment [3], in experiment [5], in experiment [6], in [7] and in experiment [9] was “Active” throughout. For the same compound, the inhibition entry in experiment [10] is “Active”. Further, the inhibition entry in experiment [2], in [8] and in experiment [11] was “Dose-Dependent Effect” in each case. For the same compound, the result with HEK-293T was inactive. Further, the inhibition result in experiment [4] and in [12] was “inactive” each time.

As to `N#CC(C#N)=NNc1cccc(Cl)c1`, in the experiment on HEK-293T, the outcome was Active. In addition, the inhibition entry in experiment [5] is “inactive”. Moreover, in experiment [6], the inhibition result was “Active”.

As for `CCCCCC[C@H]1C(=O)O[C@H](C)[C@H](NC(=O)c2cccc(NC=O)c2O)C(=O)O[C@@H](C)[C@@H]1OC(=O)CC(C)C`, the inhibition entry in experiment [3] is “inactive”. Moreover, in experiment [6], the inhibition entry was “Active”.
